Data as given in ChEMBL document CHEMBL1123374, “Comparative pharmacology in the rat of ketamine and its two principal metabolites, norketamine and (Z)-6-hydroxynorketamine” (J Med Chem, 1986).

Legend:
[1] = Partition coefficient was expressed as the ratio of the equilibrium concentration in chloroform solvent to that in an equal volume of pH 7.4 aqueous buffer; format: ADME
Procedure, shortened: (§1)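 Compound at 100 µg/mL in organic solvent shaken with equal volume 0.1 M sodium phosphate buffer pH 7.4, 30 min, ambient temperature; phases separated by centrifugation, each quantified by GC against internal standard; coefficient = organic/aqueous concentration ratio; triplicate per solvent, mean ± SEM.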

Rattus norvegicus = test: Compound was administered to male Sprague-Dawley rats (250-300 g) by intravenous (iv) bolus injection at a dose of 40 mg/kg; format: functional
Procedure, shortened: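 Male Sprague-Dawley rats (250-300 g) with right jugular vein catheter, 48 h recovery; 40 mg/kg iv bolus as free base in propylene glycol/ethanol/water (40/10/50) or HCl salt in 0.9% saline; controls given vehicle. Anesthesia duration by loss of righting reflex; locomotor activity by stabilimeter, excitation ended at <2 events per 3 min; mean ± SEM, n = 4.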

[2] = Partition coefficient was expressed as the ratio of the equilibrium concentration in n-heptane solvent to that in an equal volume of pH 7.4 aqueous buffer; format: ADME; procedure, shortened: as §1
[3] = Partition coefficient was expressed as the ratio of the equilibrium concentration in benzene solvent to that in an equal volume of pH 7.4 aqueous buffer; format: ADME; procedure, shortened: as §1

With `NC1(c2ccccc2Cl)CCCCC1=O` (stereo not given) [NORKETAMINE] the Partition coefficient [1] was 296, the Duration of anesthesia (Rattus norvegicus) was 3.24 min and the “Duration of increase in SLA” value (Rattus norvegicus) was 7.15 min. The Partition coefficient [2] was 1.86 and the Partition coefficient [3] was 52.6.

For `NC1(c2ccccc2Cl)CCC[C@@H](O)C1=O` (stereo not given in full), the Partition coefficient [1] was 19.4, the Duration of anesthesia (Rattus norvegicus) was 0 min and the “Duration of increase in SLA” value (Rattus norvegicus) was 0 min. It also gave a Partition coefficient [2] of 0.00963 and a Partition coefficient [3] of 1.44.

For `CNC1(c2ccccc2Cl)CCCCC1=O` (stereo not given) [KETAMINE], the Partition coefficient [1] was 299, the Duration of anesthesia (Rattus norvegicus) was 7.11 min and the “Duration of increase in SLA” value (Rattus norvegicus) was 24.65 min. It also gave a Partition coefficient [2] of 6.36 and a Partition coefficient [3] of 98.6.
